Test [1] has as its system MCF7. In words: Cytotoxicity against human MCF7 cells after 24 hrs by MTT assay. The test is classed as functional, cell-based. Conditions: for IC50: MCF7, 24 h. An outline of the steps:
(§1)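 Exponentially growing cells were seeded at 10⁴ cells/well and allowed to attach for 24 h. Compounds were dissolved in 0.1% DMSO, diluted in medium and added across 1–100 for 24 h; controls received medium with 0.1% DMSO. MTT (1 mg/mL) was added for 4 h at 37 °C, formazan was solubilised in DMSO and A540 read. Assays were run in triplicate, with % cytotoxicity calculated from control-, blank- and test-well absorbances.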
In general terms: Tetrazolium assays rely on reduction of a dye to a coloured formazan, in cell work by metabolically active cells.

For a further test, the system named is A549. In words: Cytotoxicity against human A549 cells after 24 hrs by MTT assay. The test is classed as functional, cell-based. The note with it: A549, 24 h. In a few lines: as §1
Test [2] in a line: Cytotoxicity against mouse EAC cells after 24 hrs by MTT assay. Conditions: Ehrlich. Type of test: functional, cell-based. An outline of the steps: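 Mouse Ehrlich ascites tumour cells were given at least one in vitro passage before use, then plated at 10⁴ cells/well with 24 h attachment. Compounds in 0.1% DMSO/medium were tested at 1–100 for 24 h against vehicle controls. MTT (1 mg/mL) was applied for 4 h at 37 °C, formazan dissolved in DMSO and A540 read. Done in triplicate; % cytotoxicity was taken relative to control and blank absorbances.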

For test [3], the system named is MCF7. In words: Cytotoxicity against human MCF7 cells at 1 to 50 uM by MTT assay. Type of test: functional, cell-based. The note with it: TDE = time-dependent effect. An outline of the steps:
(§2)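 Time-course MTT: MCF-7 cells were seeded at 5 × 10³ cells/well and exposed to compounds at 1–50. % cytotoxicity and IC50 were determined at 24, 48 and 72 h using MTT read-out at 540 nm. Each experiment was performed independently three times and reported as mean ± SD.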

The test system of test [4] is MCF7. In words: Cytotoxicity against human MCF7 cells after 48 hrs by MTT assay. The test is classed as functional, cell-based. Conditions: MCF7, 48 h. In a few lines:
as §2

The test system of test [5] is MCF7. In words: Cytotoxicity against human MCF7 cells after 72 hrs by MTT assay. The test is classed as functional, cell-based. The note with it: MCF7, 72 h. In a few lines:
as §2

Test [6] deals with MCF7. In words: Ratio of IC50 for human MCF7 cells after 24 hrs to IC50 for human MCF7 cells after 48 hrs by MTT assay. The test is classed as functional. An outline of the steps:
(§3)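 MCF-7 cells at 5 × 10³ cells/well were treated with compounds at 1–50, and MTT IC50 values were determined at 24, 48 and 72 h (three independent experiments, mean ± SD). The fold reduction is the 24 h IC50 divided by the 48 h or 72 h IC50.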

For test [7], the system named is MCF7. In words: Ratio of IC50 for human MCF7 cells after 24 hrs to IC50 for human MCF7 cells after 72 hrs by MTT assay. Type of test: functional. In a few lines: as §3

For the molecule `Cn1nc(-c2ccc(C(F)(F)F)cc2)cc1-c1nnc(SCCOc2ccccc2F)o1`, the figures for the IC50 (in the test on MCF7 [1]; in the test on A549; in test [2]) were 33.3 µM, 68.1 µM and 35.1 µM, respectively.
Regarding `Cn1nc(-c2nnc(SCc3ccc(Cl)cc3F)o2)cc1-c1ccc(C(F)(F)F)cc1`, the Activity result is “Dose-dependent effect” with MCF7 [1] and “tde” with MCF7 [3]. The half-inhibitory concentration (IC50) (in general, the concentration needed to halve the response being measured) worked out at 18.2 µM in the test on MCF7 [1]; 48.2 µM in the test with A549; 26.2 µM in test [2]; 12.2 µM in the test with MCF7 [4]; 9.8 µM with MCF7 [5].
With `Cn1nc(-c2nnc(SCc3ccc(Cl)c(Cl)c3)o2)cc1-c1ccc(C(F)(F)F)cc1`, the half-inhibitory concentration (IC50) came to 27.2 µM with MCF7 [1], 44.2 µM with A549 and 46.2 µM in test [2].
As to `Cn1nc(-c2nnc(SCc3cccc(Cl)c3Cl)o2)cc1-c1ccc(C(F)(F)F)cc1`, the 50% inhibitory concentration (IC50) with MCF7 [1] worked out at 32.2 µM; in the test on A549, 54.3 µM; in test [2] it was 36.8 µM.
On to `Cn1nc(-c2ccc(C(F)(F)F)cc2)cc1-c1nnc(S)o1`, for which the IC50 in the test on MCF7 [1] is over 100 µM; in test [2] it was 75.3 µM.
For the molecule `Cn1nc(-c2ccc(C(F)(F)F)cc2)cc1-c1nnc(SCc2c(F)cccc2F)o1`, the figures for the IC50 (in the test with MCF7 [1]; in the test with A549; in test [2]) were 46.2 µM, 72.2 µM and 38.5 µM, respectively.
`Cn1nc(-c2nnc(SCc3c(F)cccc3F)o2)cc1-c1ccc(C(F)(F)F)cc1`: the Activity entry is “Dose-dependent effect” in the test on MCF7 [1] and “tde” with MCF7 [3]. Besides, the IC50 in the test on MCF7 [1] amounted to 26.2 µM; in the test on A549, 38 µM; in test [2] it was 28.2 µM; with MCF7 [4] it was 20.5 µM; in the test with MCF7 [5] it was 16.2 µM.
As for `Cn1nc(-c2ccc(C(F)(F)F)cc2)cc1-c1nnc(SCc2cccc(Cl)c2Cl)o1`, the half-inhibitory concentration (IC50) in the test on MCF7 [1] turned out to be 60.2 µM; in the test on A549, 84.2 µM; in test [2], 56.5 µM.
For `Cn1nc(-c2ccc(C(F)(F)F)cc2)cc1-c1nnc(SCCc2ccc(F)cc2)o1`, in that order: 45.4 µM, 84.2 µM and 39.5 µM.
In the case of `Cn1nc(-c2nnc(S)o2)cc1-c1ccc(C(F)(F)F)cc1`, the concentration for half-maximal inhibition (IC50) with MCF7 [1] is over 100 µM; in test [2] it was 68.2 µM.
For `Cn1nc(-c2ccc(C(F)(F)F)cc2)cc1-c1nnc(SCc2ccc(C(F)(F)F)cc2)o1`, the results for the IC50 (in the test with MCF7 [1]; with A549; in test [2]) were 27.1 µM, 39.8 µM and 27.2 µM, respectively.
With `Cn1nc(-c2nnc(SCCc3ccc(F)cc3)o2)cc1-c1ccc(C(F)(F)F)cc1`, the Activity result was “Dose-dependent effect” in the test on MCF7 [1] and “tde” with MCF7 [3]. The IC50 turned out to be 25.2 µM in the test with MCF7 [1]; 39 µM in the test on A549; 29.2 µM in test [2]; 21.1 µM in the test on MCF7 [4]; 18.1 µM in the test with MCF7 [5].
Turning to `Cn1nc(-c2ccc(C(F)(F)F)cc2)cc1-c1nnc(SCc2cccc([N+](=O)[O-])c2)o1`, the IC50 (with MCF7 [1]; in test [2]) was over 100 µM throughout.
`COc1cccc2c1C(=O)c1c(O)c3c(c(O)c1C2=O)C[C@@](O)(C(=O)CO)C[C@@H]3O[C@H]1C[C@H](N)[C@H](O)[C@H](C)O1` [DOXORUBICIN] yielded a half-maximal inhibitory concentration (IC50) in the test on A549 of 3.28 µM.
As for `Cn1nc(-c2nnc(SCc3cccc([N+](=O)[O-])c3)o2)cc1-c1ccc(C(F)(F)F)cc1`, the IC50 (with MCF7 [1]; in test [2]) was over 100 µM in each case.
Take `Cn1nc(-c2nnc(SCCOc3ccccc3F)o2)cc1-c1ccc(C(F)(F)F)cc1`: the Activity entry in the test with MCF7 [1] is “Dose-dependent effect”; in the test with MCF7 [3], “tde”. Moreover, the IC50 is 23.1 µM in the test with MCF7 [1]; 48.1 µM with A549; 25.2 µM in test [2]; 19.2 µM in the test with MCF7 [4]; 14.2 µM in the test with MCF7 [5].
As to `Cn1nc(-c2nnc(SCc3ccc(C(F)(F)F)cc3)o2)cc1-c1ccc(C(F)(F)F)cc1`, the Activity entry with MCF7 [1] was “Dose-dependent effect”; with MCF7 [3] it was “tde”. In addition, the IC50 turned out to be 15.5 µM in the test on MCF7 [1]; 29.2 µM in the test on A549; 20.5 µM in test [2]; 8.86 µM with MCF7 [4]; 5.25 µM with MCF7 [5]. The figures for the “Ratio IC50” value in the test on MCF7 [6] and in the test on MCF7 [7] were 1.75 and 2.96, respectively.
